Data set [1] concerns the target T1, Prolyl endopeptidase FAP (Homo sapiens, UniProt Q12884).
T1 sequence (Q12884 whole entry): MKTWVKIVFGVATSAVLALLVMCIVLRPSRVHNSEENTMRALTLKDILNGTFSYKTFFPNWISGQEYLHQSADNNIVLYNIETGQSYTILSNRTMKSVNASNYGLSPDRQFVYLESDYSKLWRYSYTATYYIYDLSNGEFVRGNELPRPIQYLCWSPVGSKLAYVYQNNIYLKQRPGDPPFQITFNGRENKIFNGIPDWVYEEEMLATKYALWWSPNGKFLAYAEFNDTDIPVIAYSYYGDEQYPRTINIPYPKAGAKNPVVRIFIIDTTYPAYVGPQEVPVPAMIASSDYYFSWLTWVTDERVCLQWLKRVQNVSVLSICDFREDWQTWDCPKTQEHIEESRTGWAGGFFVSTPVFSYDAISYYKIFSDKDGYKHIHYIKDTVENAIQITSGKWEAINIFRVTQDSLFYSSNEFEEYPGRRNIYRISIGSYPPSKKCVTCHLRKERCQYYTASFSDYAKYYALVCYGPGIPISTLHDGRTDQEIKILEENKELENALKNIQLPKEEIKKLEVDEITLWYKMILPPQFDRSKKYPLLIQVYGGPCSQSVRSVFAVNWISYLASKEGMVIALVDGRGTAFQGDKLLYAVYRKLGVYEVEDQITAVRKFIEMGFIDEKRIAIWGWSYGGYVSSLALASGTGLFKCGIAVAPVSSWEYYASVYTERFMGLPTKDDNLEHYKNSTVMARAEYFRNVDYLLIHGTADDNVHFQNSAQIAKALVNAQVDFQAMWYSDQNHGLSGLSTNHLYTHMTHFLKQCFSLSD
The data set can be described thus: Prodrug activation assessed as recombinant human FAP-alpha mediated (S)-((3S,5R,8R,9S,10S,11S,13R,14S,17R)-11,14-dihydroxy-10,13-dimethyl-12-oxo-17-(2-oxo-2H-pyran-5-yl)hexadecahydro-1H-cyclopenta[a]phenanthren-3-yl) 2-amino-3-phenylpropanoate formation at 40 umol/L after 6 hrs in presence of FAP-alpha inhibitor talabostat by UPLC-MS/MS analysis. As to conditions: 40 µM. A digest of the protocol: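 Prodrug at 40 μmol/L incubated with rhFAPα at 0.45 μg/mL in 0.2 mL buffer at 37 °C for 6 h, with bufalin at 2 μmol/L as internal standard. Stopped with acetonitrile and spun at 18 000g for 15 min. Released active form measured by UPLC-MS/MS via peak-area ratio against a standard curve of 0.625–40 μmol/L.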

For data set [2], the target named is T1, Prolyl endopeptidase FAP. The data set can be described thus: Prodrug activation assessed as Vmax for recombinant human FAP-alpha mediated (S)-((3S,5R,8R,9S,10S,11S,13R,14S,17R)-11,14-dihydroxy-10,13-dimethyl-12-oxo-17-(2-oxo-2H-pyran-5-yl)hexadecahydro-1H-cyclopenta[a]phenanthren-3-yl) 2-amino-3-phenylpropanoate formation after 90 mins by UPLC-MS/MS analysis. Conditions: 1.5 h. A digest of the protocol:
(§1)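 Prodrug at 0.625–40 μmol/L incubated with rhFAPα at 0.45 μg/mL and internal standard in 0.2 mL PBS, pH 7.4, at 37 °C for 90 min. Quenched with MeCN and spun at 18 000g for 15 min; product measured by UPLC-MS/MS. S50 and Vmax fitted with an allosteric sigmoidal model; CLint = Vmax/S50. Three independent experiments.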

Data set [3] deals with T1, Prolyl endopeptidase FAP. The data set can be described thus: Prodrug activation assessed as recombinant human FAP-alpha mediated (S)-((3S,5R,8R,9S,10S,11S,13R,14S,17R)-11,14-dihydroxy-10,13-dimethyl-12-oxo-17-(2-oxo-2H-pyran-5-yl)hexadecahydro-1H-cyclopenta[a]phenanthren-3-yl) 2-amino-3-phenylpropanoate formation by measuring intrinsic clearance after 90 mins by UPLC-MS/MS analysis. As to conditions: 1.5 h. In outline: as §1

The target in data set [4] is T1, Prolyl endopeptidase FAP. As to the kind of experiment: Prodrug activation assessed as recombinant human FAP-alpha mediated (S)-((3S,5R,8R,9S,10S,11S,13R,14S,17R)-11,14-dihydroxy-10,13-dimethyl-12-oxo-17-(2-oxo-2H-pyran-5-yl)hexadecahydro-1H-cyclopenta[a]phenanthren-3-yl) 2-amino-3-phenylpropanoate by measuring concentration of test compound gives half-maximal activity formation after 90 mins by UPLC-MS/MS analysis. As to conditions: 1.5 h. A digest of the protocol:
as §1

Data set [5] deals with T1, Prolyl endopeptidase FAP. The data set can be described thus: Prodrug activation assessed as recombinant human FAP-alpha mediated (2S,3S)-((3S,5R,8R,9S,10S,11S,13R,14S,17R)-11,14-dihydroxy-10,13-dimethyl-12-oxo-17-(2-oxo-2H-pyran-5-yl)hexadecahydro-1H-cyclopenta[a]phenanthren-3-yl) 2-amino-3-methylpentanoate formation by measuring intrinsic clearance after 90 mins by UPLC-MS/MS analysis. Conditions: 1.5 h. In outline:
as §1

The target of data set [6] is T1, Prolyl endopeptidase FAP. The data set can be described thus: Prodrug activation assessed as Vmax for recombinant human FAP-alpha mediated (2S,3S)-((3S,5R,8R,9S,10S,11S,13R,14S,17R)-11,14-dihydroxy-10,13-dimethyl-12-oxo-17-(2-oxo-2H-pyran-5-yl)hexadecahydro-1H-cyclopenta[a]phenanthren-3-yl) 2-amino-3-methylpentanoate formation after 90 mins by UPLC-MS/MS analysis. As to conditions: 1.5 h. A digest of the protocol:
as §1

The target of data set [7] is T1, Prolyl endopeptidase FAP. The data set can be described thus: Prodrug activation assessed as recombinant human FAP-alpha mediated (2S,3S)-((3S,5R,8R,9S,10S,11S,13R,14S,17R)-11,14-dihydroxy-10,13-dimethyl-12-oxo-17-(2-oxo-2H-pyran-5-yl)hexadecahydro-1H-cyclopenta[a]phenanthren-3-yl) 2-amino-3-methylpentanoate by measuring concentration of test compound gives half-maximal activity formation after 90 mins by UPLC-MS/MS analysis. Conditions: 1.5 h. A digest of the protocol:
as §1

Data set [8] has as its target T1, Prolyl endopeptidase FAP. The data set can be described thus: Prodrug activation assessed as recombinant human FAP-alpha mediated 5-((3S,5R,8R,9S,10S,11S,13R,14S,17R)-3-(2-(4-aminophenyl)acetyl)-11,14-dihydroxy-10,13-dimethyl-12-oxohexadecahydro-1H-cyclopenta[a]phenanthren-17-yl)-2H-pyran-2-one formation by measuring intrinsic clearance at 40 umol/L after 6 hrs by UPLC-MS/MS analysis. As to conditions: 40 µM.

Data set [9] addresses T1, Prolyl endopeptidase FAP. The data set can be described thus: Prodrug activation assessed as recombinant human FAP-alpha mediated (S)-((3S,5R,8R,9S,10S,11S,13R,14S,17R)-11,14-dihydroxy-10,13-dimethyl-12-oxo-17-(2-oxo-2H-pyran-5-yl)hexadecahydro-1H-cyclopenta[a]phenanthren-3-yl) 2-amino-4-methylpentanoate formation by measuring intrinsic clearance after 90 mins by UPLC-MS/MS analysis. Conditions: 1.5 h. In outline:
as §1

Data set [10] addresses T1, Prolyl endopeptidase FAP. As to the kind of experiment: Prodrug activation assessed as recombinant human FAP-alpha mediated (S)-((3S,5R,8R,9S,10S,11S,13R,14S,17R)-11,14-dihydroxy-10,13-dimethyl-12-oxo-17-(2-oxo-2H-pyran-5-yl)hexadecahydro-1H-cyclopenta[a]phenanthren-3-yl) 2-amino-4-methylpentanoate formation by measuring concentration of test compound gives half-maximal activity after 90 mins by UPLC-MS/MS analysis. As to conditions: 1.5 h. In outline:
as §1

Data set [11] addresses T1, Prolyl endopeptidase FAP. The data set can be described thus: Prodrug activation assessed as Vmax for recombinant human FAP-alpha mediated (S)-((3S,5R,8R,9S,10S,11S,13R,14S,17R)-11,14-dihydroxy-10,13-dimethyl-12-oxo-17-(2-oxo-2H-pyran-5-yl)hexadecahydro-1H-cyclopenta[a]phenanthren-3-yl) 2-amino-4-methylpentanoate formation after 90 mins by UPLC-MS/MS analysis. As to conditions: 1.5 h. A digest of the protocol: as §1

Data on four compounds can be found in ChEMBL document CHEMBL4038302, “Fibroblast Activation Protein α Activated Tripeptide Bufadienolide Antitumor Prodrug with Reduced Cardiotoxicity” (J Med Chem, 2017).

Turning to `C[C@]12CC[C@H](OC(=O)[C@H](Cc3ccccc3)NC(=O)[C@@H]3CCCN3C(=O)CNC(=O)OCc3ccccc3)C[C@H]1CC[C@@H]1[C@@H]2[C@H](O)C(=O)[C@]2(C)[C@@H](c3ccc(=O)oc3)CC[C@]12O`, the Drug metabolism entry at Prolyl endopeptidase FAP [1] was “Metabolite_Notdetected”. Further, the Vmax on Prolyl endopeptidase FAP [2] was found to be 0.366 µmol/min/mg. Besides, the CL on Prolyl endopeptidase FAP [3] worked out at 42360 µL/min/mg. In addition, the S50 at Prolyl endopeptidase FAP [4] worked out at 8.64 µmol/L.
On to `CC[C@H](C)[C@H](NC(=O)[C@@H]1CCCN1C(=O)CNC(=O)OCc1ccccc1)C(=O)O[C@H]1CC[C@@]2(C)[C@H](CC[C@@H]3[C@@H]2[C@H](O)C(=O)[C@]2(C)[C@@H](c4ccc(=O)oc4)CC[C@]32O)C1`, for which, on Prolyl endopeptidase FAP [5], the CL was 1590 µL/min/mg. Besides, at Prolyl endopeptidase FAP [6], the Vmax turned out to be 0.014 µmol/min/mg. Besides, at Prolyl endopeptidase FAP [7], the S50 is 8.82 µmol/L.
In the case of `C[C@]12CC[C@H](OC(=O)Cc3ccc(NC(=O)[C@@H]4CCCN4C(=O)CNC(=O)OCc4ccccc4)cc3)C[C@H]1CC[C@@H]1[C@@H]2[C@H](O)C(=O)[C@]2(C)[C@@H](c3ccc(=O)oc3)CC[C@]12O`, the CL on Prolyl endopeptidase FAP [8] stood at 7070 µL/min/mg.
`CC(C)C[C@H](NC(=O)[C@@H]1CCCN1C(=O)CNC(=O)OCc1ccccc1)C(=O)O[C@H]1CC[C@@]2(C)[C@H](CC[C@@H]3[C@@H]2[C@H](O)C(=O)[C@]2(C)[C@@H](c4ccc(=O)oc4)CC[C@]32O)C1`: on Prolyl endopeptidase FAP [9], the CL is 3520 µL/min/mg. Besides, on Prolyl endopeptidase FAP [10], the S50 is 11.92 µmol/L. For the same compound, the maximum rate (Vmax) at Prolyl endopeptidase FAP [11] was determined as 0.042 µmol/min/mg.

One may read the Vmax as the top rate of the reaction or transport when substrate is in excess.
